In ChEMBL document CHEMBL2203173 (J Med Chem, 2012):

Columns and labels:
Mus musculus [1] = experiment: Toxicity in BALB/c nu/nu mouse xenografted with human DMS53 cells assessed as change in heart weight at 10 mg/kg, po administered for 3 times a week measured after 20 days; format: organism-based, DMS-53; set-up: dose 10 mg/kg, route oral; settings: in vivo, 480 h
How it was run: (§1)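 Nude mice bearing DMS-53 xenografts gavaged 3 times/week for 20 days, vehicle 30% propylene glycol/saline, vehicle controls, n = 6-11 mice/condition. Sacrifice on day 20. Organ weights and hematological indices recorded. Spleen, kidney, liver, heart, lungs and brain examined histologically, hearts stained with Gomori Trichrome for fibrosis.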

Mus musculus [2] = experiment: Toxicity in BALB/c nu/nu mouse xenografted with human DMS53 cells assessed as change in heart histology at 10 mg/kg, po administered for 3 times a week measured after 20 days; format: organism-based, DMS-53; set-up: dose 10 mg/kg, route oral; settings: in vivo, 480 h; how it was run: as §1
Mus musculus [3] = experiment: Toxicity in BALB/c nu/nu mouse xenografted with human DMS53 cells assessed as change in brain histology at 10 mg/kg, po administered for 3 times a week measured after 20 days; format: organism-based, DMS-53; set-up: dose 10 mg/kg, route oral; settings: in vivo, 480 h; how it was run: as §1
Mus musculus [4] = experiment: Toxicity in BALB/c nu/nu mouse xenografted with human DMS53 cells assessed as change in brain histology at 7.5 mg/kg, po administered for 3 times a week measured after 20 days; format: organism-based, DMS-53; set-up: dose 7.5 mg/kg, route oral; settings: in vivo, 480 h; how it was run: as §1
A549 = experiment: Antiproliferative activity at human A549 cells after 72 hrs by MTT assay; format: functional, cell-based
Mus musculus [5] = experiment: Toxicity in BALB/c nu/nu mouse xenografted with human DMS53 cells assessed as change in heart histology at 7.5 mg/kg, po administered for 3 times a week measured after 20 days; format: organism-based, DMS-53; set-up: dose 7.5 mg/kg, route oral; settings: in vivo, 480 h; how it was run: as §1
MRC5 = experiment: Antiproliferative activity at human MRC5 cells after 72 hrs by MTT assay; format: functional, cell-based; settings: MRC5, 72 h
Mus musculus [6] = experiment: Toxicity in BALB/c nu/nu mouse xenografted with human DMS53 cells assessed as change in spleen histology at 7.5 mg/kg, po administered for 3 times a week measured after 20 days; format: organism-based, DMS-53; set-up: dose 7.5 mg/kg, route oral; settings: in vivo, 480 h
How it was run: (§2)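 DMS-53 xenograft nude mice were gavaged 3 times/week in 30% propylene glycol/saline vehicle for 20 days and then sacrificed. Organ weights and histology of spleen, kidney, liver, heart, lungs and brain were compared with vehicle controls. n = 6-11 mice/condition.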

Mus musculus [7] = experiment: Toxicity in BALB/c nu/nu mouse xenografted with human DMS53 cells assessed as change in spleen histology at 10 mg/kg, po administered for 3 times a week measured after 20 days; format: organism-based, DMS-53; set-up: dose 10 mg/kg, route oral; settings: in vivo, 480 h; how it was run: as §2
Mus musculus [8] = experiment: Toxicity in BALB/c nu/nu mouse xenografted with human DMS53 cells assessed as change in lungs histology at 7.5 mg/kg, po administered for 3 times a week measured after 20 days; format: organism-based, DMS-53; set-up: dose 7.5 mg/kg, route oral; settings: in vivo, 480 h; how it was run: as §2
DMS-53 = experiment: Antiproliferative activity at human DMS53 cells after 72 hrs by MTT assay; format: functional, cell-based; settings: Homo sapiens, DMS-53, 72 h
Mus musculus [9] = experiment: Toxicity in BALB/c nu/nu mouse xenografted with human DMS53 cells assessed as change in liver histology at 20 mg/kg, po administered for 3 times a week measured after 20 days; format: organism-based, DMS-53; set-up: dose 20 mg/kg, route oral; settings: in vivo, 480 h; how it was run: as §1
Mus musculus [10] = experiment: Toxicity in BALB/c nu/nu mouse xenografted with human DMS53 cells assessed as change in spleen histology at 20 mg/kg, po administered for 3 times a week measured after 20 days; format: organism-based, DMS-53; set-up: dose 20 mg/kg, route oral; settings: in vivo, 480 h; how it was run: as §2
Mus musculus [11] = experiment: Toxicity in BALB/c nu/nu mouse xenografted with human DMS53 cells assessed as change in hemoglobin level at 10 mg/kg, po administered for 3 times a week measured after 20 days; format: organism-based, DMS-53; set-up: dose 10 mg/kg, route oral; settings: in vivo, 480 h; how it was run: as §1
Mus musculus [12] = experiment: Toxicity in BALB/c nu/nu mouse xenografted with human DMS53 cells assessed as change in brain histology at 20 mg/kg, po administered for 3 times a week measured after 20 days; format: organism-based, DMS-53; set-up: dose 20 mg/kg, route oral; settings: in vivo, 480 h; how it was run: as §1
Mus musculus [13] = experiment: Toxicity in BALB/c nu/nu mouse xenografted with human DMS53 cells assessed as change in liver histology at 7.5 mg/kg, po administered for 3 times a week measured after 20 days; format: organism-based, DMS-53; set-up: dose 7.5 mg/kg, route oral; settings: in vivo, 480 h; how it was run: as §1
Mus musculus [14] = experiment: Cardiotoxicity in BALB/c nu/nu mouse xenografted with human DMS53 cells at 7.5 mg/kg, po administered for 3 times a week measured after 20 days; format: toxicity, organism-based, DMS-53; set-up: dose 7.5 mg/kg, route oral; settings: in vivo, 480 h
How it was run: (§3)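 DMS-53 xenograft nude mice given oral gavage 3 times/week in 30% propylene glycol/saline for 20 days. Heart sections taken after 20 days were stained with Gomori Trichrome for fibrosis and viewed at 100×. Other organs were examined histologically.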

Mus musculus [15] = experiment: Toxicity in BALB/c nu/nu mouse xenografted with human DMS53 cells assessed as change in kidney histology at 7.5 mg/kg, po administered for 3 times a week measured after 20 days; format: organism-based, DMS-53; set-up: dose 7.5 mg/kg, route oral; settings: in vivo, 480 h; how it was run: as §1
Mus musculus [16] = experiment: Toxicity in BALB/c nu/nu mouse xenografted with human DMS53 cells assessed as cardiac fibrosis at 20 mg/kg, po administered for 3 times a week measured after 20 days using Gomori Trichrome stain; format: organism-based, Heart, DMS-53; set-up: dose 20 mg/kg, route oral; settings: in vivo, 480 h; how it was run: as §3
Mus musculus [17] = experiment: Toxicity in BALB/c nu/nu mouse xenografted with human DMS53 cells assessed as change in kidney histology at 10 mg/kg, po administered for 3 times a week measured after 20 days; format: organism-based, DMS-53; set-up: dose 10 mg/kg, route oral; settings: in vivo, 480 h; how it was run: as §1
Mus musculus [18] = experiment: Toxicity in BALB/c nu/nu mouse xenografted with human DMS53 cells assessed as change in spleen weight at 10 mg/kg, po administered for 3 times a week measured after 20 days; format: organism-based, DMS-53; set-up: dose 10 mg/kg, route oral; settings: in vivo, 480 h; how it was run: as §2
Mus musculus [19] = experiment: Cardiotoxicity in human DMS53 cells xenografted BALB/c nu/nu mouse at 10 mg/kg, po administered for 3 times a week measured after 20 days; format: toxicity, organism-based, DMS-53; set-up: dose 10 mg/kg, route oral; settings: in vivo, 480 h; how it was run: as §3
Mus musculus [20] = experiment: Toxicity in BALB/c nu/nu mouse xenografted with human DMS53 cells assessed as change in lungs histology at 10 mg/kg, po administered for 3 times a week measured after 20 days; format: organism-based, DMS-53; set-up: dose 10 mg/kg, route oral; settings: in vivo, 480 h; how it was run: as §1
Mus musculus [21] = experiment: Toxicity in BALB/c nu/nu mouse xenografted with human DMS53 cells assessed as change in liver histology at 10 mg/kg, po administered for 3 times a week measured after 20 days; format: organism-based, DMS-53; set-up: dose 10 mg/kg, route oral; settings: in vivo, 480 h; how it was run: as §1
Mus musculus [22] = experiment: Toxicity in BALB/c nu/nu mouse xenografted with human DMS53 cells assessed as cardiac fibrosis at 10 mg/kg, po administered for 3 times a week measured after 20 days using Gomori Trichrome stain; format: organism-based, Heart, DMS-53; set-up: dose 10 mg/kg, route oral; settings: in vivo, 480 h; how it was run: as §3
[23] = Toxicity in po dosed BALB/c nu/nu mouse xenografted with human DMS53 cells measured for 28 days; format: organism-based, DMS-53; settings: in vivo
How it was run: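 Oral dose-range-finding study to set the maximum tolerated dose in nude mice bearing DMS-53 tumors, with dosing over a 28-day treatment period.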

Mus musculus [24] = experiment: Toxicity in BALB/c nu/nu mouse xenografted with human DMS53 cells assessed as cardiac fibrosis at 7.5 mg/kg, po administered for 3 times a week measured after 20 days using Gomori Trichrome stain; format: organism-based, Heart, DMS-53; set-up: dose 7.5 mg/kg, route oral; settings: in vivo, 480 h; how it was run: as §3
Mus musculus [25] = experiment: Toxicity in BALB/c nu/nu mouse xenografted with human DMS53 cells assessed as change in lungs histology at 20 mg/kg, po administered for 3 times a week measured after 20 days; format: organism-based, DMS-53; set-up: dose 20 mg/kg, route oral; settings: in vivo, 480 h; how it was run: as §1
Mus musculus [26] = experiment: Toxicity in BALB/c nu/nu mouse xenografted with human DMS53 cells assessed as change in heart histology at 20 mg/kg, po administered for 3 times a week measured after 20 days; format: organism-based, DMS-53; set-up: dose 20 mg/kg, route oral; settings: in vivo, 480 h; how it was run: as §1
Mus musculus [27] = experiment: Toxicity in BALB/c nu/nu mouse xenografted with human DMS53 cells assessed as change in hematocrit level at 10 mg/kg, po administered for 3 times a week measured after 20 days; format: organism-based, DMS-53; set-up: dose 10 mg/kg, route oral; settings: in vivo, 480 h; how it was run: as §1
Mus musculus [28] = experiment: Toxicity in BALB/c nu/nu mouse xenografted with human DMS53 cells assessed as change in kidney histology at 20 mg/kg, po administered for 3 times a week measured after 20 days; format: organism-based, DMS-53; set-up: dose 20 mg/kg, route oral; settings: in vivo, 480 h; how it was run: as §1

Row | SMILES | Activity (Mus musculus [1]) | Activity (Mus musculus [2]) | Activity (Mus musculus [3]) | Activity (Mus musculus [4]) | Activity (Mus musculus [5]) | IC50 (MRC5) | Activity (Mus musculus [6]) | Activity (Mus musculus [7]) | Activity (Mus musculus [8]) | IC50 (DMS-53) | Activity (Mus musculus [9]) | Activity (Mus musculus [10]) | Activity (Mus musculus [11]) | Activity (Mus musculus [12]) | Activity (Mus musculus [13]) | Activity (Mus musculus [14]) | Activity (Mus musculus [15]) | Activity (Mus musculus [16]) | Activity (Mus musculus [17]) | Activity (Mus musculus [18]) | further results
1 | CCN(C)C(=S)NN=C(c1ccccn1)c1ccccn1.Cl | Toxic | Non-toxic | Non-toxic | Non-toxic | Non-toxic | > 10 µM | Non-toxic | Non-toxic | Non-toxic | 6 nM | Non-toxic | Non-toxic | Toxic | Non-toxic | Non-toxic | Non-toxic | Non-toxic | Non-toxic | Non-toxic | Non-toxic | IC50 (A549; a549): 1 nM; Activity (Mus musculus [19]): Non-toxic; Activity (Mus musculus [20]): Non-toxic; Activity (Mus musculus [21]): Non-toxic; Activity (Mus musculus [22]): Non-toxic; MTD at 672 h [23]: 10 mg/kg; Activity (Mus musculus [24]): Non-toxic; Activity (Mus musculus [25]): Non-toxic; Activity (Mus musculus [26]): Non-toxic; Activity (Mus musculus [27]): Toxic; Activity (Mus musculus [28]): Non-toxic
2 | CN(C(=S)NN=C(c1ccccn1)c1ccccn1)C1CCCCC1.Cl | Non-toxic | Non-toxic | Non-toxic | Non-toxic | Non-toxic | > 10 µM | Non-toxic | Non-toxic | Non-toxic | 7 nM | Non-toxic | Non-toxic | Non-toxic | Non-toxic | Non-toxic | Non-toxic | Non-toxic | Non-toxic | Non-toxic | Non-toxic | IC50 (A549; Homo sapiens, A549, 72 h): 4 nM; Activity (Mus musculus [19]): Non-toxic; Activity (Mus musculus [20]): Non-toxic; Activity (Mus musculus [21]): Non-toxic; Activity (Mus musculus [22]): Non-toxic; MTD at 672 h [23]: 20 mg/kg; Activity (Mus musculus [24]): Non-toxic; Activity (Mus musculus [25]): Non-toxic; Activity (Mus musculus [26]): Non-toxic; Activity (Mus musculus [27]): Non-toxic; Activity (Mus musculus [28]): Non-toxic
